In ChEMBL document CHEMBL4513216, “Probing the Open Global Health Chemical Diversity Library for Multistage-Active Starting Points for Next-Generation Antimalarials” (ACS Infect Dis, 2020):

Assay: Toxicity liver stage against HepG2, at 10uM
Format: cell-based
Design: test concentration 10 uM, cell line HepG2-A16-CD81EGFP
Settings: human, HepG2-A16-CD81EGFP cells; read-out: INHIBITION
In short: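 Uninfected HepG2-A16-CD81EGFP cells, 3 × 10^3 per well, 1536-well, plated on prespotted compound at 10 μM final, parasite-free screening media added to match infected plates; puromycin 10 μM positive, DMSO 0.5% negative; run in parallel with 48 h PbLuc assay at 37 °C, 5% CO2; viability by CellTiter-Glo luminescence, normalized to controls.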

Row | SMILES | cytotoxicity at 10 µM [%]
1 | CNC(=O)NC1CC2(CCNCC2)c2ccc(C)cc21 (centres undefined) | -4.97
2 | N#CC1(C(=O)N2C[C@@H]3CC[C@H]2CN(Cc2ccncc2)C3)CCOCC1 | -11.9
3 | O=S(=O)(c1cccnc1)N1C[C@@H]2COC[C@]2(CN2CCOCC2)C1 | 5.86
4 | CN1C(=O)CC(c2ccccc2)C12CCN(CC1CC1)CC2 (centres undefined) | -1.95
5 | CC(=O)N1CCc2c(nc(-c3cccnc3)nc2N(C)CC(O)CO)C1 (centres undefined) | -2.03
6 | O=C(c1cccc2c1OCO2)N1CCCC1c1noc(C2CC2)n1 (centres undefined) | -23.2
7 | COc1ccc(-c2n[nH]cc2CN(C)Cc2nccn2C)c(F)c1 | -2.77
8 | Cc1ccc(NS(=O)(=O)c2ccc(C#N)cc2)c(CN(C)C)c1 | -8.51
9 | COCCN1C[C@@H](C)[C@@]2(COCCN(C(=O)c3cnc(C)cn3)C2)C1 | -0.665
10 | Cc1cnc(CCNC(=O)C2CCN(S(=O)(=O)c3ccc(F)cc3)C2)s1 (centres undefined) | 2.56
11 | Fc1ccc(CN2CCC(c3n[nH]c4ncccc34)CC2)cc1F | 9.12
12 | COc1ccc(C2CCCN2c2cnc3ccccc3n2)c(OC)c1 (centres undefined) | 7.54
13 | Cc1cn(CC(=O)N(C)Cc2cccc3ncccc23)c(=O)[nH]c1=O | 14.2
14 | O=C1NC2(CCN(c3ncccn3)CC2)CC1c1cccnc1 (centres undefined) | -71.4
15 | CCc1nnc(CN(CC)C(=O)C2CC(=O)N(C(C)(C)C)C2)o1 (centres undefined) | 1.56
16 | Cc1cnn(CC2CN(Cc3nccn3C)CCO2)c1 (centres undefined) | -2.06
17 | CC(=O)NC1(C(=O)N2CCCN(c3cccnn3)CC2)CCCCC1 | 8.15
18 | CC[C@H](C)[C@H](N)C(=O)Nc1nc(-c2cnc(N(C)CCO)nc2)cs1 | -9.27
19 | Cc1ncc(-c2ccnc(N3CCCCC3)n2)c(=O)[nH]1 | 7.53
20 | CCc1ccc(C(COC)NC(=O)c2ccsc2)o1 (centres undefined) | 1.57
21 | O=c1[nH]cnc2c1CCN(S(=O)(=O)c1ccc(Cl)cc1)C2 | -1.68
22 | COCCCNC(=O)CN(C)C(=O)c1ccccc1O | -7.04

Row | SMILES | cytotoxicity at 10 µM [%]
23 | COCCSCC(=O)NC1(c2cccc(Br)c2)CC1 | 13.3
24 | Cn1ncc2c1CCCC2NCc1cccc2c1OCCCO2 (centres undefined) | -9.86
25 | Cc1csc2ncc(-c3ccnc(N4CCCC[C@@H]4CO)n3)c(=O)n12 | 9.12
26 | COCCc1ncc(CN2C[C@H](C3CC3)[C@@H](N)C2)cn1 | -42
27 | O=C([C@H]1C[C@H]2OCC[C@H]2N(C(=O)c2ccnnc2)C1)N1CCCCO1 | 4
28 | CC(=O)N1Cc2cnc(C(C)(C)C)nc2C1 | -122
29 | COc1cccc(CCNC(=O)CCS(=O)(=O)C2CCCC2)c1 | 2.2
30 | Cc1cc(CNc2cncc(C(=O)N(C)C)n2)c2[nH]c(C)c(C)c2c1 | -12.2
31 | Cc1nccc([C@H]2C[C@@H]3CCN(S(=O)(=O)C4CC4)C[C@H]3O2)n1 | -2.3
32 | CC(NC(=O)Nc1ccc(-c2csnn2)cc1)C(=O)NC(C)(C)C (centres undefined) | 9.11
33 | CCOc1ccccc1-c1noc(CN(C)Cc2cnn(C)c2)n1 | -6.98
34 | O=C(c1cocn1)N1C[C@H]2CCC[C@@]2(COc2ccccn2)C1 | -0.798
35 | CCn1cc(NC(=O)NCC(C)N(C)C2CC2)cn1 (centres undefined) | -3.54
36 | CCOc1ncccc1C(=O)N1CCN(C)C2(CCN(C)CC2)C1 | -0.351
37 | CO[C@@H]1CCN(S(=O)(=O)c2cccs2)[C@H]1Cc1cccnc1 | -80.3
38 | O=C1CCc2cc(C(=O)NCc3ccc(-n4cncn4)nc3)ccc2N1 | -11.5
39 | Cn1ncc2c(N3CCCC(C)(O)C3)nc(C(C)(C)C)nc21 (centres undefined) | -43.6
40 | Cc1ccn(-c2cncc(C(N)=O)c2)n1 | 0.0642
41 | CCN(Cc1ccoc1)C(=O)NC1CCN(CC=C(C)C)CC1 | -3.89
42 | O=C(C1CCSCC1)N1CCC2(CC1)COC(COCC1CC1)C2 (centres undefined) | 2.56
43 | CC1CCN(C(=O)c2cnc3cc(C(=O)N(C)C)n(C)c3c2)CC1 | 6.14
44 | COc1ccc(-c2cccc(-c3ccn(CC4COCCO4)n3)c2)nn1 (centres undefined) | -7.78
